Reference: PubChem BioAssay AID588736 (Vanderbilt Specialized Chemistry Center, 2011)
Calls of active or inactive are those of the source.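 How the source made its calls: active means compound halving or more than doubling glutamate potency, or top glutamate response under 75% or over 125% of control; inactive means the rest.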

Target: Metabotropic glutamate receptor 1 (Rattus norvegicus) (UniProt P23385)
Assay: rat mGlu1 allosteric modulation, glutamate curve shift, profiling panel, selectivity assay for mGlu5 PAM project, calcium fluorescence, HEK293A cells (AID 588736)
Conditions: glutamate CRC shift, at 10 µM; for Emax: measured here: glutamate Emax with compound; for Emin: measured here: glutamate Emin with compound, stronger effect = higher value
In short: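 System: rat mGlu1 in HEK293A cells; control set: vehicle-treated glutamate curves as reference for maximal response; measured by: calcium fluorescence with Fluo4-AM dye, 1 µM final; times: compound added at 1.5 s, glutamate curve at 142 s; doses: test compound at a single 10 µM final, or vehicle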

Metabotropic glutamate receptor 1 (Rattus norvegicus), sequence (P23385 whole entry, looked up): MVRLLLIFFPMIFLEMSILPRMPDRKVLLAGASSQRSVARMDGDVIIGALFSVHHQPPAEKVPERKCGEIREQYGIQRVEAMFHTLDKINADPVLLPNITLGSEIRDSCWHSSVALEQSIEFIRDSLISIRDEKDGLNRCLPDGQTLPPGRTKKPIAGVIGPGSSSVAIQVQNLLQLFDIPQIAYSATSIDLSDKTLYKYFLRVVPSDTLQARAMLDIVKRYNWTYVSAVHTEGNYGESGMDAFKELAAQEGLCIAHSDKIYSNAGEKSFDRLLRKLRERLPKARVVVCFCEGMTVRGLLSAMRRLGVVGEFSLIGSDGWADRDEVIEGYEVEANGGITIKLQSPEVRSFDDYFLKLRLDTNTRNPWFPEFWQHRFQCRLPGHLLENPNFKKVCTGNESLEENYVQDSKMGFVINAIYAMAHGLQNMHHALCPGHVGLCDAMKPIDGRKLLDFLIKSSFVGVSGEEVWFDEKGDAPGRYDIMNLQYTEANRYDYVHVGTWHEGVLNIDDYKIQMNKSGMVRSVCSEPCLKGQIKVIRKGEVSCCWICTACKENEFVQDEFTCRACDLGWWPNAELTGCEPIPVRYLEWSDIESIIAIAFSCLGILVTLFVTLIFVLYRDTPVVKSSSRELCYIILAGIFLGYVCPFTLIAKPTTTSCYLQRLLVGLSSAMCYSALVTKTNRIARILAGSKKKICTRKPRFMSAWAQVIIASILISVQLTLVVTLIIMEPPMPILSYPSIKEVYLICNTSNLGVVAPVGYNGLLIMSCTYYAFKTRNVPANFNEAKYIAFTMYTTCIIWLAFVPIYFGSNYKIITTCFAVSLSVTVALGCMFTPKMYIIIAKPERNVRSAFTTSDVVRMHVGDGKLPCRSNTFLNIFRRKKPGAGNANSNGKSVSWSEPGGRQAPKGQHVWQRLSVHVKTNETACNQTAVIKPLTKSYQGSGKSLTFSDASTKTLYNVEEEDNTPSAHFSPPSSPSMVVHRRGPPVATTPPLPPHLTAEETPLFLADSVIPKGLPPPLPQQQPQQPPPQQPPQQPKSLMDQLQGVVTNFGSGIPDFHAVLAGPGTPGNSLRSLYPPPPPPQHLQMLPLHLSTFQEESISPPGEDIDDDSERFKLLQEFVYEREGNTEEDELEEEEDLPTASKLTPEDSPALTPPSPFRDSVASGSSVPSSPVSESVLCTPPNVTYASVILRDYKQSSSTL

fold shift	Emax [%]	Emin [%]	SMILES
0.93 (inactive)	91	1	CC1(NC(=O)c2ccc(C#Cc3cccc(F)c3)cn2)COC1
1.43 (inactive)	94	1	C[C@@H](NC(=O)c1ccc(C#Cc2cccc(F)c2)cn1)C(C)(C)O
